PRMT1 inh: PRMT1 (human) inhibition, primary screen | inhibition, % at 2.79 µM | hit rate 1.3% among 370,000 | Q99873 | recombinant PRMT1, activity-based probe fluorescence polarization;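 active = inhibition above about 21% made by adding two undisclosed values, limit read from the data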
MBD2 inh: blocks human MBD2 binding to methylated DNA; inhibition, % at 4.4 µM; Q9UBB5; hit rate 0.31% among 370,000; TR-FRET, MBD2 binding to methylated oligonucleotide; in the data active = inhibition above about 13%
TDP2 absorb: TDP2 (human) inhibition, absorbance primary screen | recombinant TDP2, T5PNP hydrolysis, p-nitrophenol absorbance 415 nm | hit rate 0.34% among 370,000 | AID 720702 | O95551 | inhibition, % at 12.8 µM;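 active = inhibition above the mean of all tested compounds plus 3 SD, set per campaign, cut at about 25% in these data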;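 also: 0% = DMSO with enzyme and 100% = buffer with substrate but no TDP2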
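System – recombinant human TDP2 · Amount – 120 nM TDP2 per well · Buffer or medium – Mg2+-containing Tris-HCl buffer, pH 7.5 · Reagent – T5PNP substrate, 5 mM · Dosing – 12.8 µM single point, 1% DMSO · Incubation – 2 h at 37 °C · Measured by – epi absorbance · Read-out basis – percent inhibition · Benchmarks – high control without enzyme, low control DMSO plus TDP2 · Repeats – singlicate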
UHRF1 binding: human UHRF1 methylated DNA binding inhibitors | AID 687016 | hit rate 0.75% among 370,000 | UHRF1 binding to methylated oligo, TR-FRET | inhibition, % at 4.4 µM | Q96T88; in the data active = inhibition above about 21%;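 also: UHRF1 SRA domain binding a hemimethylated CpG hairpin DNA probe; 0% = median of test compound wells and 100% = reference inhibitor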
LEDGF integ inh: blocks HIV-1 LEDGF/p75-dependent DNA integration | TR-FRET IN-LEDGF/p75 DNA integration, Eu/Cy5 | inhibition, % at 3.7 µM | hit rate 0.64% among 370,000 | AID 743269;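 active = inhibition above the screen-wide mean plus 3 SD, cut at about 13% in these data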;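 also: signal is the Cy5 over europium emission ratio at 671 and 618 nm; 0% = plate median of compound wells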
SIAE inh: inhibitors of human sialic acid acetylesterase SIAE; Q9HAT2; SIAE FP-Rh probe binding, fluorescence polarization; inhibition, % at 9.66 µM; hit rate 0.69% among 370,000; AID 1053197;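 active = inhibition above a cutoff: mean of compounds within the control limits plus 3 SD of those, cut at about 17% in these data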;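 also: 0% = plate median of compound wells and 100% = probe without SIAE protein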
Target sequence (Q9HAT2 whole entry, looked up): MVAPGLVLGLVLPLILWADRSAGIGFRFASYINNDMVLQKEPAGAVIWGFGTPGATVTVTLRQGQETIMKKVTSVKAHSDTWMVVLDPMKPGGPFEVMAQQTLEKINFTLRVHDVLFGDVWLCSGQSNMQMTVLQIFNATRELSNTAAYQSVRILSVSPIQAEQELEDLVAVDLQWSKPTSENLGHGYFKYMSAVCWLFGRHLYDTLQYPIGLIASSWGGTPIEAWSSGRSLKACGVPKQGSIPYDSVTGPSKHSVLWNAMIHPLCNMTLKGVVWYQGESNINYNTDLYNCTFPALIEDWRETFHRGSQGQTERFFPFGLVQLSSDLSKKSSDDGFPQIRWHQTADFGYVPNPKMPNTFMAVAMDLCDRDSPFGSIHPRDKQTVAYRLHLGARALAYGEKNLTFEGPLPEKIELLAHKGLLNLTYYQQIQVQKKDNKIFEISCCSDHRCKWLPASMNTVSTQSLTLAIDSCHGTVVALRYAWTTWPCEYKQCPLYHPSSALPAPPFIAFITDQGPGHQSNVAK
SIAE inh conf: human SIAE inhibition, confirmation; SIAE FP-Rh activity-based probe, fluorescence polarization; shares compounds with SIAE inh; hit rate 13% among 2,300; AID 1117263; inhibition, % at 9.66 µM;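 active = mean inhibition of the replicates above the hit cutoff set in the primary screen, cut at about 17% in these data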;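 also: 0% = SIAE with DMSO and probe and 100% = probe without SIAE; inhibitors lower polarization as more probe stays unbound to SIAE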
Active calls of the source: *; nt = no result shown. Shown are actives, neighbours in structure and some others; about 3.3% of the full set was active somewhere.

SMILES	PRMT1 inh	MBD2 inh	TDP2 absorb	UHRF1 binding	LEDGF integ inh	SIAE inh	SIAE inh conf
CC(C)CC(=O)Nc1nnc(-c2ccco2)s1	-0.5	-1.8	7.7	-3.3	-1.8	18.3*	-1.4
COc1ccccc1CN1C(=O)CN(C2CCCCCC2)C(=O)C1c1ccc(F)cc1 (stereo not drawn)	0.1	3.5	13.8	3.5	-0.5	5.5	nt
CC(=O)N1C[C@@H](CO)[C@@H](N(C)C(=O)/C=C/c2ccccc2)C[C@H]1c1ccccc1	1.9	1.6	-7.1	-0.1	-1.9	0.3	nt
COC(=O)C(Cc1c[nH]c2ccccc12)NC(=O)c1cncc(Br)c1 (stereo not drawn)	-2.0	0.7	2.8	11.5	-6.2	20.3*	0.6
Cc1nnc(N(C)C(=O)c2ccccn2)s1	1.4	-1.7	3.4	-0.6	-3.0	31.8*	3.8
O=c1oc2cc(O)ccc2cc1-c1nc2c(s1)CCc1ccccc1-2	18.4	-5.4	8.1	-3.0	-0.4	18.9*	-6.6
CCOC(=O)c1c(C)[nH]c(C(=O)NCCc2ccc(OC)c(OC)c2)c1C	-2.1	-4.6	15.2	-2.1	2.1	22.0*	-1.9
CCN(C(=O)COC(=O)/C=C/c1cnc2ccccc2n1)C1CCS(=O)(=O)C1 (stereo not drawn)	-10.8	0.9	-4.2	-2.3	0.5	28.0*	-0.8
O=C(OC12CCCN(C1)/C(=C/c1ccccc1)C2)c1ccc(F)cc1 (stereo not drawn)	0.5	0.0	-8.8	3.2	-4.3	0.0	nt
CCCCOCCCNC(=O)C[C@H]1C[C@@]2(C(=O)OC)C(=C[C@H](C3CCCC3)O[C@@H]2C)N(CCc2ccc(OC)c(OC)c2)C1=O	1.4	-0.5	0.9	-0.5	2.2	-1.6	nt
COC(=O)CCCNC(=O)CCc1nnc(-c2ccc(-c3ccccc3)cc2)o1	-1.9	0.5	-7.4	1.6	6.4	18.1*	0.4
CCn1ncc(/C=N\NC(=O)c2ccc3c(c2)c(C)c(C)n3Cc2ccccc2)c1C	-1.4	1.6	1.1	-3.6	-5.3	37.8*	-8.1
Cc1ccc(-n2c([S-])c(C(=O)Nc3ccc(OC(F)F)cc3)[n+]3ccc(C(=O)NCCO)cc23)cc1C	3.1	-4.0	-1.2	-1.8	-3.1	17.5*	-7.1
CCN1CCN(C(=O)/C(=C/c2ccco2)NC(=O)c2ccccc2)CC1	1.7	-5.6	17.1	-2.0	-1.2	18.4*	0.9
CC1CCC/C(=N/NC(=O)c2ccccc2-n2cccc2)C1 (stereo not drawn)	-1.1	4.5	-4.7	-1.4	1.9	42.4*	7.7
Brc1ccc(CSc2ccc3nnc(-c4cccnc4)n3n2)cc1	-1.7	3.4	-5.1	-3.0	3.9	8.6	nt
CCCNC(=O)C(Cc1ccc(F)cc1)NC(=O)c1ccc(C#N)cc1 (stereo not drawn)	-2.6	-3.7	-0.5	1.5	-3.2	19.7*	-4.1
CS(=O)(=O)c1ccc(C(=O)Nc2cccc(-c3nc4ccccc4[nH]3)c2)cc1	5.2	-0.2	-8.2	5.0	0.9	-24.9	nt
Cc1c(NC(=O)/C(C#N)=C/C2CC=CCC2)c(=O)n(-c2ccccc2)n1C (stereo not drawn)	0.1	-1.5	-4.0	2.9	-3.1	1.8	nt
O=C(NNc1nc2ccccc2o1)c1ccccc1	-4.2	-8.2	-0.3	-0.7	-0.2	17.7*	0.2
COc1ccc(Cl)cc1NS(=O)(=O)c1cn(C)nc1C	0.4	-3.5	14.6	-1.9	3.4	7.5	nt
COc1cc2nc(N3CCN(c4cc(C)ccc4C)CC3)nc(N)c2cc1OC	-1.6	1.0	-2.0	2.1	-0.4	12.2	nt
CCOC(=O)C1=C(C)NC(=O)NC1c1cc2c(cc1Br)OCO2 (stereo not drawn)	-0.2	1.9	-11.8	1.2	1.6	3.0	nt
COc1cc2ccccc2cc1C(=O)N1CCCC1	-0.7	-0.8	-8.3	2.6	0.5	22.1*	-5.8
CC1(C)SC2c3ccccc3C(=O)N2C1C(=O)O (stereo not drawn)	1.6	-6.0	4.0	-1.3	2.6	4.7	nt
SMILES	PRMT1 inh	MBD2 inh	TDP2 absorb	UHRF1 binding	LEDGF integ inh	SIAE inh	SIAE inh conf
O=C(CSc1nnc(NC2CCCCC2)s1)Nc1ccc2c(c1)C(=O)c1ccccc1C2=O	0.2	-1.7	-10.4	0.4	-0.9	5.5	nt
CC(C)(C)c1cc(CN2CCC(O)CC2)cc(C(C)(C)C)c1O	4.0	2.6	-5.8	8.4	-0.6	-2.1	nt
COc1ccccc1-n1c([S-])c(C(=O)Nc2ccccc2C(F)(F)F)[n+]2ccc(C(=O)NCCO)cc12	1.4	3.4	-0.9	-1.2	-2.3	-5.9	nt
Cc1cccc(Nc2nnc(SCC(=O)Nc3ccccc3[N+](=O)[O-])s2)c1C	-0.9	-0.5	3.6	1.2	2.7	6.8	nt
COc1cc(CNn2c(C)n[nH]c2=S)cc(Cl)c1OCc1ccc(F)cc1	7.5	0.5	11.0	2.4	3.4	8.6	nt
CCCc1nc2c3ccccc3ccn2c1Cc1ccc(C)cc1	0.7	2.3	-1.1	17.7	-1.7	0.1	nt
O=C(CN1C(=O)NC2(CCCCC2)C1=O)N1CCN(S(=O)(=O)c2cccc([N+](=O)[O-])c2)CC1	0.6	2.8	6.3	1.5	0.5	18.4*	2.1
CN=C1S/C(=C/c2cc(C)n(-c3cc(C)ccc3OC)c2C)C(=O)N1C	-0.2	-3.7	9.7	-3.3	-1.1	2.2	nt
CCC(=O)c1c(CC)c2n3c1CC[C@H]3CCC2	1.0	-1.3	8.4	0.0	-3.2	17.3*	3.8
C/C(=N\NC(=O)c1ccccc1O)c1ccc(NC(=O)Cc2ccccc2)cc1	0.7	-4.0	-1.9	-2.1	-0.1	17.6*	0.3
CCOc1ccc(NC(=S)Nc2cccc3cnccc23)cc1	6.5	-4.3	14.8	-1.6	6.7	8.2	nt
CC(C)CC(=O)NC(=S)NNC(=O)c1ccc([N+](=O)[O-])cc1	-3.6	2.3	-1.1	-1.8	4.1	30.8*	-1.5
S=C(NCc1ccc(Cl)cc1)NCc1ccccn1	1.2	3.7	-1.9	-0.6	-5.3	-3.0	nt
N#Cc1cccc(NC(=O)OCCCN2CCC3(CCCCC3)C2=O)c1	-2.3	-3.3	-3.1	2.2	1.6	5.6	nt
O=C(c1ccc(F)cc1)C1CCN(c2ncnc3sccc23)CC1	-2.6	-2.1	3.1	-3.2	2.8	-0.8	nt
CCCc1cc(=O)oc2cc(C)cc(OCC(=O)NCc3cccnc3)c12	1.2	-1.1	-4.2	-1.5	2.7	17.5*	1.3
CCOc1ccc(NC(=O)CSc2nnc(-c3n[nH]c4c3CCC4)n2N)cc1	2.1	-4.3	13.9	-3.0	2.1	3.2	nt
CCNC1=C(Cl)C(=O)c2ccccc2C1=O	-2.6	-22.8	9.6	-24.0	2.8	2.4	nt
COc1ccc(CCn2c(N)c(C(=O)NCc3ccco3)c3nc4ccccc4nc32)cc1	3.6	-7.2	9.3	-8.6	4.3	-6.7	nt
CCN(C(=O)COC(=O)Cc1coc2cc(C)ccc12)c1c(N)n(Cc2ccccc2)c(=O)[nH]c1=O	0.8	2.2	0.8	0.4	-5.4	-2.2	nt
COc1ccc(NC(=O)CC2C(=O)N(C)C(=S)N2Cc2ccco2)cc1 (stereo not drawn)	-0.4	2.9	-0.5	-1.5	0.5	19.8*	4.5
